This note sets out measurements from ChEMBL document CHEMBL1133606, “2-Carbomethoxy-3-aryl-8-bicyclo[3.2.1]octanes: potent non-nitrogen inhibitors of monoamine transporters” (J Med Chem, 2000).

Test [1] deals with Sodium-dependent serotonin transporter (Homo sapiens, UniProt P31645). Nature of the test: Inhibition of [3H]citalopram binding to the serotonin transporter in cynomolgus (macaca fascicularis) monkey caudate putamen. Conditions: target entry is the homologue from another species; call rule not given here. It counts as tissue-based, Cercopithecidae. The method in brief:
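Caudate-putamen membranes at 4 mg original wet tissue/mL final, competition vs 1 nM [3H]citalopram in 50 mM Tris·HCl pH 7.4 with 100 mM NaCl, 7–14 drug concentrations, 2 h at 0–4 °C. Filtration on 0.1% polyethyleneimine-presoaked filters, scintillation counting with cpm converted to dpm. Nonspecific binding with 1 μM fluoxetine. IC50 by EBDA, mean of triplicate experiments.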

Test [2] concerns the target Monoamine transporters; serotonin & dopamine (UniProt P31645+Q01959). Description: Selectivity, ratio of binding to serotonin transporter (SERT) and dopamine transporter (DAT). It counts as protein assay. Conditions: Cercopithecidae. Summed up: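 Ratio computed as IC50 at SERT ([3H]citalopram binding) divided by IC50 at DAT ([3H]WIN 35,428 binding), both measured in caudate-putamen membranes.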

Chain of Monoamine transporters; serotonin & dopamine (P31645 whole entry, looked up): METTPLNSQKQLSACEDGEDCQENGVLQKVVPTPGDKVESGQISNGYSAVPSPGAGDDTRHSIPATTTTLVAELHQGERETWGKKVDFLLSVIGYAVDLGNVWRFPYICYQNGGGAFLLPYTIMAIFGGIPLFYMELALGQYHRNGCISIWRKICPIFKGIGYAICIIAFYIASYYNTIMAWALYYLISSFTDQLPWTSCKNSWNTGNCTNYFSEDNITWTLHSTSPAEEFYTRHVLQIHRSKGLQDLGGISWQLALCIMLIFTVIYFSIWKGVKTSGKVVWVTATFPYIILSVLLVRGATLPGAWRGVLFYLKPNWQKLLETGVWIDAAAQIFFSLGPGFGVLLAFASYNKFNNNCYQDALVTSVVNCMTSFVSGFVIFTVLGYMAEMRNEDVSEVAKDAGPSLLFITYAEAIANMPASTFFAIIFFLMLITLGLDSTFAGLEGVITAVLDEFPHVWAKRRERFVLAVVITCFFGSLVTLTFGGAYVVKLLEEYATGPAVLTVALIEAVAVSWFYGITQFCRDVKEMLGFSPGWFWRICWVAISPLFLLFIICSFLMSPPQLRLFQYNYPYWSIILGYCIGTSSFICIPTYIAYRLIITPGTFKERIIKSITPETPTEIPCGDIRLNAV
Chain of Monoamine transporters; serotonin & dopamine (Q01959 whole entry, looked up): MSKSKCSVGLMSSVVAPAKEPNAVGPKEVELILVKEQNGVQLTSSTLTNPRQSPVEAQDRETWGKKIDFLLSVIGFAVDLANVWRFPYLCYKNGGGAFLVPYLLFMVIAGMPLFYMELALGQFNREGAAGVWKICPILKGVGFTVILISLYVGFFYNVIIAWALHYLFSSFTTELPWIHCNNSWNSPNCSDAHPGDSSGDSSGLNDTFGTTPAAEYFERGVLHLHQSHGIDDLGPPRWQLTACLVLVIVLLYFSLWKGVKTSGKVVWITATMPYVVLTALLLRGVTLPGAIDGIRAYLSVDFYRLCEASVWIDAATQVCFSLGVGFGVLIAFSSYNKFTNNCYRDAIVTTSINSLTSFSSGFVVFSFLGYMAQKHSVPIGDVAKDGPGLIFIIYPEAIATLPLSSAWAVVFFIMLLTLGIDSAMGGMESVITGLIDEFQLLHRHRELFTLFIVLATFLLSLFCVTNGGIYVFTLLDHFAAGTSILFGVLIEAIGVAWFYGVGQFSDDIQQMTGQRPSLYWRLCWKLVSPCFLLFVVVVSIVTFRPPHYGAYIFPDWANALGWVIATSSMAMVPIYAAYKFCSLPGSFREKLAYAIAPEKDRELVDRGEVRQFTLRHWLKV
Chain of Sodium-dependent serotonin transporter (P31645 whole entry): as the sequence (P31645 whole entry, looked up) above

What is called IC50 is the concentration needed to halve the response being measured. The compound `COC(=O)[C@H]1C(c2ccc3ccccc3c2)CC2CCC1N2C` (stereo partly specified) had an IC50 in test [1] of 5.95 nM. In addition, the Selectivity in test [2] worked out at 10.

Compound `COC(=O)[C@H]1C2CCC(C2)C[C@@H]1c1ccc(Cl)c(Cl)c1` (stereo in doubt; 9a) [listing 1 of 2 here] yielded an IC50 in test [1] of 180 nM.

With `COC(=O)[C@H]1C2CCC(C2)C[C@@H]1c1ccc2ccccc2c1` (stereo in doubt; 9b) [listing 1 of 2 here], the Selectivity in test [2] is 4.

As for `COC(=O)C1C(c2ccc(Cl)c(Cl)c2)CC2CCC1N2C` (stereo in doubt; 13a) [listing 1 of 2 here], the Selectivity in test [2] was 179.

Consider `COC(=O)C1C2CCC(C2)CC1c1ccccc1` (stereo unspecified), for which the IC50 in test [1] (read-out: IC50) is more than 20000 nM. The Selectivity in test [2] was 25.

For `COC(=O)c1ccccc1-c1ccccc1`, the IC50 in test [1] (read-out: IC50) is more than 70000 nM.

In test [1], `COC(=O)C1C(c2ccc(Cl)c(Cl)c2)CC2CCC1N2C` (stereo in doubt; 13a) [listing 2 of 2 here] registered an IC50 of 358 nM.

On to `COC(=O)[C@@H]1C2CCC(C2)C[C@@H]1c1ccc2ccccc2c1` (stereo partly specified), for which, in test [1], the concentration for half-maximal inhibition (IC50) was found to be 60 nM. In addition, in test [2], the Selectivity was found to be 2.

For the compound `COC(=O)C1=C(c2ccc3ccccc3c2)CC2CCC1N2C` (stereo unspecified), in test [1] (read-out: IC50), the IC50 turned out to be 109 nM. Also, the Selectivity in test [2] is 38.

Consider `COC(=O)C1=C(c2ccc(F)cc2)CC2CCC1C2` (stereo unspecified), for which the IC50 in test [1] amounted to 35400 nM. The Selectivity in test [2] was determined as 91.

With `COC(=O)C1=C(c2ccccc2)CC2CCC1C2` (stereo unspecified), in test [1] (read-out: IC50), the IC50 is more than 10000 nM.

As to `COC(=O)[C@@H]1C2CCC(C2)CC1c1ccc2ccccc2c1` (stereo partly specified), the IC50 in test [1] is 106 nM. Also, in test [2], the Selectivity was 4.

The compound `COC(=O)[C@H]1C2CCC(C2)C[C@@H]1c1ccc(Cl)c(Cl)c1` (stereo in doubt; 7a) [listing 1 of 2 here] registered an IC50 in test [1] of 33 nM.

`COC(=O)[C@H]1C2CCC(C2)C[C@@H]1c1ccc2ccccc2c1` (stereo in doubt; 9b) [listing 2 of 2 here] registered an IC50 in test [1] of 64 nM.

Turning to `COC(=O)C1C(c2ccc(Cl)c(Cl)c2)CC2CCC1N2C` (stereo in doubt; 14a), the Selectivity in test [2] turned out to be 68.

Take `COC(=O)[C@H]1C2CCC(C2)C[C@@H]1c1ccc(Cl)c(Cl)c1` (stereo in doubt; 9a) [listing 2 of 2 here]: in test [2], the Selectivity is 14.

In the case of `COC(=O)[C@H]1[C@@H](c2ccc(F)cc2)C[C@H]2CC[C@H]1N2C` (stereo in doubt; 13c), the IC50 in test [1] was 12200 nM.

For the compound `COC(=O)C1=C(c2ccccc2)CC2CCC1N2C` (stereo unspecified), the IC50 result in test [1] is recorded as “Not Active”.

On to `COC(=O)C1=C(c2ccc(F)cc2)CC2CCC1N2C` (stereo unspecified), for which the IC50 in test [1] (read-out: IC50) turned out to be 7990 nM. The Selectivity in test [2] was found to be 20.

For `COC(=O)[C@H]1C2CCC(C2)C[C@@H]1c1ccc(Cl)c(Cl)c1` (stereo in doubt; 7a) [listing 2 of 2 here], the Selectivity in test [2] was 3.

As for `COC(=O)[C@H]1C2CCC(C2)C[C@@H]1c1ccc2ccccc2c1` (stereo in doubt; 8b) [listing 1 of 2 here], in test [1], the IC50 came to 807 nM.

For `COC(=O)C1=C(c2ccc(Cl)c(Cl)c2)CC2CCC1C2` (stereo unspecified), the Selectivity in test [2] was determined as 726.

The compound `COC(=O)C1=C(c2ccc3ccccc3c2)CC2CCC1C2` (stereo unspecified) yielded an IC50 in test [1] of 1310 nM. Moreover, the Selectivity in test [2] was 119.

With `COC(=O)C1C(c2ccc3ccccc3c2)CC2CCC1N2C` (stereo unspecified), in test [1], the IC50 was determined as 2.19 nM. Besides, in test [2], the Selectivity turned out to be 4.

For `COC(=O)[C@H]1C2CCC(C2)C[C@@H]1c1ccc2ccccc2c1` (stereo in doubt; 8b) [listing 2 of 2 here], the Selectivity in test [2] was found to be 67.

`COC(=O)C1C(c2ccc(Cl)c(Cl)c2)CC2CCC1N2C` (stereo in doubt; 12a) [listing 1 of 2 here] yielded an IC50 in test [1] of 2 nM.

For `COC(=O)c1ccccc1C(=O)OC` [DIMETHYL PHTHALATE], the IC50 in test [1] (read-out: IC50) was more than 100000 nM.

In the case of `COC(=O)c1ccccc1-c1ccc(F)cc1`, the IC50 in test [1] (read-out: IC50) was determined as 33000 nM. In addition, the Selectivity in test [2] turned out to be 2.

With `COC(=O)c1ccccc1-c1ccc(Cl)cc1`, the IC50 in test [1] (read-out: IC50) is 46000 nM. Further, in test [2], the Selectivity was 68.

For the compound `COC(=O)c1ccccc1-c1ccc2ccccc2c1`, the IC50 in test [1] came to 10000 nM. In test [2], the Selectivity came out at 69.

As to `COC(=O)C1C(c2ccc(Cl)c(Cl)c2)CC2CCC1N2C` (stereo in doubt; 12a) [listing 2 of 2 here], the Selectivity in test [2] is 2.

For `COC(=O)[C@@H]1C2CCC(C2)C[C@@H]1c1ccc(Cl)c(Cl)c1` (stereo partly specified), in test [1], the IC50 was 650 nM. Moreover, the Selectivity in test [2] was 46.

Take `COC(=O)C1=C(c2ccc(Cl)c(Cl)c2)CC2CCC1N2C` (stereo unspecified): the Selectivity in test [2] was determined as 723.
